Consider 7 compounds from paper PMC8385540 (Journal of natural products, 2013).

The test system of one experiment is FSH receptor. The settings on record: previously reported; cited from earlier work.
Experiment [1] has as its target human cannabinoid CB2 receptor (Homo sapiens, UniProt P34972). The experiment can be described thus: Plate-based assay, inhibition of CB2 receptor internalization. The experiment is classed as cell-based. In outline: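 CHO cells stably expressing human CB2, seeded at 2.0 × 10^5 cells/mL in 96-well plates, grown 24 h in DMEM/F12 with 10% FBS. Preincubated 1 h with twofold serial dilutions of test compound (top 10 μM; DMSO <0.1% final), then 1 h with 2 nM [3H]-CP 55,940. Washed, NaOH-lysed, scintillation counted, and normalized to no-compound uptake. IC50 from sigmoid nonlinear fit, means ± SE (n = 6). JD5037 as positive control.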

In experiment [2] the target is human cannabinoid CB1 receptor (Homo sapiens, UniProt P21554). The experiment can be described thus: Plate-based assay, inhibition of CB1 receptor internalization. It counts as cell-based.
Chain of human cannabinoid CB1 receptor (P21554 whole entry): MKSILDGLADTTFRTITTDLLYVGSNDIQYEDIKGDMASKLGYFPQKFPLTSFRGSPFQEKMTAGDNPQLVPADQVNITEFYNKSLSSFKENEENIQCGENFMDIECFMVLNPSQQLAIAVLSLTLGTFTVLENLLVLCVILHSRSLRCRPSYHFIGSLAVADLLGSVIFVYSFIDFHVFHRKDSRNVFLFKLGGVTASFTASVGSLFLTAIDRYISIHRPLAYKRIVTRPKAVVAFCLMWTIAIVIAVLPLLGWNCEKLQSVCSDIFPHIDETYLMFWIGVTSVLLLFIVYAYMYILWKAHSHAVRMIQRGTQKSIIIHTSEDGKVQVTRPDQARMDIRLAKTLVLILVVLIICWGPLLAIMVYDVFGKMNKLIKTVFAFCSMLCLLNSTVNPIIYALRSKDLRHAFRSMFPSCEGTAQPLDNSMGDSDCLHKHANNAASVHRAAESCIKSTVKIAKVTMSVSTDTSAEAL
In a further experiment the target is HRH4 (Homo sapiens, UniProt Q9H3N8). Briefly: DiscoveRX gpcrMAX panel, agonist/antagonist. The experiment is classed as cell-based. Conditions: HRH4, antagonist mode; negative inhibition may indicate agonist or PAM activity.
Chain of HRH4 (Q9H3N8 whole entry): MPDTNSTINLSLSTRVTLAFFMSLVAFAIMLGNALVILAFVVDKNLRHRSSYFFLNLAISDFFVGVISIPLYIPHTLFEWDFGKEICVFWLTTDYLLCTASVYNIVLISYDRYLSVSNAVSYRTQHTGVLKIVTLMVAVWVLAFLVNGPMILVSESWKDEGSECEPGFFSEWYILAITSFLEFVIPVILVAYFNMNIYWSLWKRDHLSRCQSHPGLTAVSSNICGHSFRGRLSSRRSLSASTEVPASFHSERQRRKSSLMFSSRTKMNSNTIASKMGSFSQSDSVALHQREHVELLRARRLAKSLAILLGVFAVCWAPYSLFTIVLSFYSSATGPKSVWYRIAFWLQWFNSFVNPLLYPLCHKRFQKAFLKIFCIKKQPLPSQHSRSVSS
The next experiment addresses T1, RXFP3 (Homo sapiens, UniProt Q9NSD7).
T1 sequence (Q9NSD7 1-469): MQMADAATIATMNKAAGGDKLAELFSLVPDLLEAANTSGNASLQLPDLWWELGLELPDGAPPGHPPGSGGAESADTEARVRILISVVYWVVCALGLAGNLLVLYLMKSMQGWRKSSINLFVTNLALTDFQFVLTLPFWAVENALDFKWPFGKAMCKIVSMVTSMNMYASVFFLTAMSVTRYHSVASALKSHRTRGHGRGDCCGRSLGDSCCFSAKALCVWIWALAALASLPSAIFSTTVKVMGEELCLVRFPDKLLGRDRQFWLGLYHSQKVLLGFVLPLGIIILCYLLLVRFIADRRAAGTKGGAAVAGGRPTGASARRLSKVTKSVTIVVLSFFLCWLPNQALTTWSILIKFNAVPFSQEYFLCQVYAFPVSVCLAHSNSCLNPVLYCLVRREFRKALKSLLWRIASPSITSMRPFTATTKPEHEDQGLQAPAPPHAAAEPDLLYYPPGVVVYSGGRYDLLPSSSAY
Briefly: DiscoveRX gpcrMAX panel, agonist/antagonist. The experiment is classed as cell-based. The settings on record: RXFP3, antagonist mode; negative inhibition may indicate agonist or PAM activity.

Chain of human cannabinoid CB2 receptor (P34972 whole entry): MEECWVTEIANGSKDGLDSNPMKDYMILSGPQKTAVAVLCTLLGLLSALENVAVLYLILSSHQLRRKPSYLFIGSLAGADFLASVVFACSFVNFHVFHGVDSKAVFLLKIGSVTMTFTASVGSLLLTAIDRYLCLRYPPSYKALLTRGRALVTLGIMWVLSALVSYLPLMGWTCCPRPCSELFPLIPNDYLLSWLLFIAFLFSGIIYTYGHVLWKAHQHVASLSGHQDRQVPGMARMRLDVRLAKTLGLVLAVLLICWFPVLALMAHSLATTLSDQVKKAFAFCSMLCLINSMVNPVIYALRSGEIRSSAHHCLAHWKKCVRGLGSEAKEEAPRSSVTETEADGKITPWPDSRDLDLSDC

On to `CCCCCc1cc(O)c2c(c1)OC(C)(C)[C@@H]1CCC(C)=C[C@@H]21` [Δ^9-tetrahydrocannabinol], for which the “inhibition of the FSH receptor (in words)” value in the experiment on FSH receptor is “specific inhibition”.

For the compound `CC/C=C/C/C=C\CC/C=C/C=C/C(=O)NCC(C)(C)O` [Compound 6, isobungeanool], the “antagonism of the CB2 receptor (in words)” value in experiment [1] was “weak antagonists”.

Consider `CCCCCCCCC/C=C/C=C/C(=O)NCC(C)(C)O` [Compound 8, tetrahydrobungeanool], for which the IC50 (commonly the concentration that gives 50% inhibition) in experiment [1] was found to be 1.8 nM.

As to `CC(C)[C@H](N=C(NS(=O)(=O)c1ccc(Cl)cc1)N1C[C@H](c2ccccc2)C(c2ccc(Cl)cc2)=N1)C(N)=O` [JD5037, reference compound], in experiment [1] (positive control), the “IC50 of positive control, CB2 (in words)” value was “within the expected range”. The “IC50 of positive control, CB1 (in words)” value in experiment [2] (positive control) is recorded as “within the expected range”.

In the case of `C/C=C/C=C/C=C/CC/C=C/C=C/C(=O)NCC(C)C` [Compound 7, (2E,4E,8E,10E,12E)-N-isobutyl-2,4,8,10,12-tetradecapentaenamide], the % inhibition (commonly the change of the read-out against control, counted positive when it falls) on HRH4 is given as −54%; on RXFP3 it was −81%. Besides, the “antagonism of the CB2 receptor (in words)” value in experiment [1] is on record as “weak antagonists”. In addition, the “antagonistic properties against the CB1 receptor (in words)” value in experiment [2] is recorded as “strong antagonistic properties”.

As to `C/C=C/C=C/C=C\CC/C=C/C(=O)NCC(C)(C)O` [Compound 2, hydroXy-α-sanshool], the “fold increase in activity against the CB2 receptor, 2 vs 3” value in experiment [1] (cis configuration at C-6 of 2 compared with 3) came out at 2 fold.

Take `C/C=C/C=C/C=C\CC/C=C/C=C/C(=O)NCC(C)(C)O` [Compound 4, hydroXy-γ-sanshool]: the “fold more potent for CB1, 4 vs 5” value in experiment [2] (C-8 cis-isomer 4 compared with 5) is 10 fold.
